Out of some 62,000 compounds screened, about 50 (0.08%) were called active.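 How the source made its calls: active means inhibition above 30% in each of the two pooled mixtures holding the compound, so the lower value exceeds 30%; inactive means the rest.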 The full list was thinned out, with actives kept by preference.

A short description of this assay: alternative complement pathway inhibitors, primary screen, biochemical, ELISA, human serum, orthogonally pooled compounds (AID 1235).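 Further: 0% = serum in Mg-EGTA without compound and 100% = EDTA serum blank.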 To be noted: LPS-coated ELISA, C3 deposition, tested in compound mixtures, at 5 µM, hits give high values. The essentials:
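Test system – human serum alternative complement pathway, C3 deposition on LPS-coated wells · Buffer or medium – diluted human serum in Mg2+-EGTA GVB++ · Compound dosing – 5 µM each compound, pools of ten, 50 µM per pool · Schedule – 1 h serum-compound exposure at 37 °C · Measured by – Anti-C3 ELISA, OD 450 nm · Read-out basis – percent inhibition of C3 deposition onto LPS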
In general terms: In an ELISA, binding on a coated surface is turned into a signal by an enzyme label.
`Cn1c(SCc2c(F)cccc2Cl)nnc1-c1cnccn1`: the inhibition (as a rule, the relative decrease from the control value, in per cent) was -5.66% (inactive).

As to `COC(=O)Cc1c(C)c2ccc(OCC(=O)NCc3ccc4c(c3)OCO4)cc2oc1=O`, the inhibition was 4.91% (inactive).

Consider `N#C/C=C\Oc1ccc(Cl)cc1N`, for which the inhibition was -1.31% (inactive).

Turning to `CNC(=O)CSc1nnc(CCc2ccccc2)n1-c1ccccc1`, the inhibition is 5.29% (inactive).

As to `COc1ccc(CC(=O)Nc2c3c(nn2-c2cccc(Cl)c2)CS(=O)C3)cc1` (stereo not drawn), the inhibition was 11.2% (inactive).

Consider `O=C(Cn1nc(Cc2cccnc2)c2ccccc2c1=O)NCC1COc2ccccc2O1` (stereo not drawn), for which the inhibition is 15.7% (inactive).

As for `O=C(c1cccc2ccccc12)N1CCN(c2ccccc2F)CC1`, the inhibition was 18.4% (inactive).

As for `CC(=O)O[C@]1(C(C)=O)CC[C@H]2[C@@H]3C=C(C)C4=CC(=O)CC[C@]4(C)[C@H]3CC[C@@]21C`, the inhibition was 9.71% (inactive).

On to `COCCNC(=O)c1snc2ccc(Cl)cc12`, for which the inhibition is -12.7% (inactive).

`O=C(Cn1nc(C(F)(F)F)c2c1CCC2)NCc1ccc(F)cc1`: the inhibition was -10.2% (inactive).

Turning to `CCNS(=O)(=O)c1ccc(NC(=O)Nc2cccc(OC)c2)cc1`, the inhibition is 27.3% (inactive).

Consider `Cc1cc(=O)n2nc(N3CCCC3C(=O)NCCCN3CC(C)CC(C)C3)sc2n1` (stereo not drawn), for which the inhibition was 20.4% (inactive).

Take `C=C(C)Cn1c(N2CCN(CC)CC2)nc2c1c(=O)[nH]c(=O)n2C`: the inhibition was -2.46% (inactive).

`O=C1C2(c3ccccc3)CN(CCCO)CC1(c1ccccc1)CN(CCCO)C2`: the inhibition is 0.125% (inactive).

Take `O=C(NCCc1ccccn1)c1ccc(COc2ccccc2)o1`: the inhibition was 13.5% (inactive).

For the molecule `O=P(O)(CN1CCCCC1)CN1CCCCC1`, the inhibition is 8.65% (inactive).

For the molecule `CC(=O)C1C(c2cccc(Oc3ccccc3)c2)NC(=O)NC1(O)C(F)(F)F` (stereo not drawn), the inhibition was 6.73% (inactive).

Regarding `CCOC(=O)C1CCN(C(=O)C2CCN(S(=O)(=O)c3c(C)noc3C)CC2)CC1`, the inhibition is -18.4% (inactive).

As for `Cc1ccc(N2C(=O)CC(NCc3ccc4c(c3)OCO4)C2=O)cc1Cl` (stereo not drawn), the inhibition was 24.4% (inactive).

As for `CCOC(=O)c1cc2sccc2n1Cc1ccc(C#N)cc1`, the inhibition is 8.71% (inactive).

Turning to `COC(=O)c1oc2ccc(Br)cc2c1NC(C)=O`, the inhibition is 11.8% (inactive).

In the case of `CCCCCCn1c(CN2CCCC(C)C2)nc2c1c(=O)n(C)c(=O)n2C` (stereo not drawn), the inhibition is 8.35% (inactive).

As to `COC(=O)Nc1ccc(S(=O)(=O)N(C)CC(F)(F)C(F)F)cc1`, the inhibition is 13.5% (inactive).

On to `CCOC(=O)c1cccc(NC(=O)CCc2c(C)nc3ncnn3c2C)c1`, for which the inhibition was 1.8% (inactive).

As for `COc1cc(Cl)c(C)cc1NC(=O)CSc1nnc(-c2ccco2)n1CC(C)C`, the inhibition was 10.7% (inactive).

In the case of `Cc1ccc(Oc2ccc(N)cc2)cc1`, the inhibition was -0.695% (inactive).

On to `COC(=O)c1ccccc1NC(=O)CSc1ccccn1`, for which the inhibition was -0.725% (inactive).

Take `C/C(=N\O)C1(C)N(O)C(C)(C)C(c2ccc(Br)cc2)=[N+]1[O-]` (stereo not drawn): the inhibition is 0.945% (inactive).

For `O=S(=O)(c1ccc(Sc2nnc3ccccn23)nc1)N1CCOCC1`, the inhibition was -7.45% (inactive).

On to `OC(COc1ccccc1)Cn1cc(Br)cn1` (stereo not drawn), for which the inhibition was 3.79% (inactive).

With `Cc1ccc2nc(S(=O)(=O)O)[nH]c2c1`, the inhibition was -4.08% (inactive).

As to `O=C(CSc1nc2cc3c(cc2c(=O)n1CCC1=CCCCC1)OCO3)NCc1ccco1`, the inhibition is 15.2% (inactive).

For `Cc1cccc(N(CC(O)CN(C)C)S(=O)(=O)c2ccccc2)c1` (stereo not drawn), the inhibition was -22.7% (inactive).

For the molecule `COc1cc(OC)cc(C(=O)NCCSCc2ccco2)c1`, the inhibition is 4.01% (inactive).

For `CCn1c(SCC(=O)Nc2nc3ccc(OC)cc3s2)nnc1-c1ccoc1C`, the inhibition was 4.77% (inactive).

For `Cc1cc(C(=O)O)c(S(C)(=O)=O)s1`, the inhibition is 21.7% (inactive).

As for `Cc1ccccc1CSc1nnc(-c2ccccn2)n1N`, the inhibition was 12.7% (inactive).

For the molecule `CC(C)(O)C#Cc1ccc(C(=O)N2CCC(C(N)=O)(N3CCCCC3)CC2)cc1`, the inhibition is 0.925% (inactive).

Regarding `CC(C)(C)NC(=O)C(c1ccncc1)N(C(=O)CNC(=O)c1ccco1)c1ccc2c(c1)OCO2` (stereo not drawn), the inhibition is 4.9% (inactive).

For `COc1ccc(-c2nc(CS(=O)CC(=O)NCc3cccnc3)c(C)o2)cc1OC` (stereo not drawn), the inhibition was 10.4% (inactive).

Turning to `CCn1cc(C(=O)NCc2ccc(OC)cc2OC)c(=O)c2ccc(C)nc21`, the inhibition is -3.58% (inactive).

Consider `Cc1ccc(-c2csc3nnc(SCC(=O)NCc4ccco4)n23)cc1`, for which the inhibition was 2.88% (inactive).

Regarding `O=C(CCCN1C(=O)C2C3C=CC(C3)C2C1=O)N1CCN(c2ccccc2)CC1` (stereo not drawn), the inhibition is 11.5% (inactive).

With `CCc1c(C)nc2ncnn2c1N1CCC(C(=O)NCc2ccc3c(c2)OCO3)CC1`, the inhibition is 20.2% (inactive).

Regarding `CC1CCc2c(sc(NC(=O)c3ccc(Cn4cc(Br)cn4)o3)c2C(N)=O)C1` (stereo not drawn), the inhibition was 8.16% (inactive).

Regarding `Cc1ccc(OS(=O)Nc2cccc3nccnc23)cc1` (stereo not drawn), the inhibition was 10% (inactive).

In the case of `COc1ccccc1CNC(=O)C1CCN(c2nc3ccccc3o2)CC1`, the inhibition was -3.35% (inactive).

As to `O=C(CC1Nc2ccccc2NC1=O)Nc1ccccc1` (stereo not drawn), the inhibition was -0.205% (inactive).

`COc1ccccc1N1CCN(CCCCOc2ccc(F)cc2)CC1`: the inhibition was 0.215% (inactive).

Consider `O=C(Nc1ccc(S(=O)(=O)N2CCCCC2)cc1)c1cnccn1`, for which the inhibition was 13.5% (inactive).

Take `O=C(Cn1cnc2c(nnn2-c2ccccc2)c1=O)N1CCC(Cc2ccccc2)CC1`: the inhibition is 12.9% (inactive).

For `c1c2c(cc3sc(N4CCCCC4)nc13)OCCO2`, the inhibition was -3.86% (inactive).

On to `CSc1nnc2c(n1)OC(c1cn(C)c3ccccc13)N(C(C)=O)c1ccccc1-2` (stereo not drawn), for which the inhibition was 12.4% (inactive).

As for `COc1ccc(CCNC(=O)c2ccco2)cc1`, the inhibition was 3.87% (inactive).

Take `O=C1OC(NC(=O)c2ccccc2)C(N2CCOCC2)=C1Cl` (stereo not drawn): the inhibition is 18.5% (inactive).

Take `CCOC(=O)N1CCN(CC(=O)c2ccc3c(c2)CCN3)CC1`: the inhibition is 22.3% (inactive).

In the case of `O=C1CC2(CCCCC2)Oc2ccc(OCC(=O)N3CCOCC3)cc21`, the inhibition is 9.94% (inactive).

For `O=C(C(Cc1ccccc1)n1cccc1)N1CCN(C2CCCCC2)CC1` (stereo not drawn), the inhibition was 14.7% (inactive).

On to `CCN(c1ccc2c(c1)OCO2)S(=O)(=O)c1cc(Br)cc2c1N(C(=O)C1CC1)CC2`, for which the inhibition was -0.915% (inactive).

In the case of `Cc1nc2ncnn2c(C)c1CCC(=O)N1CCN(C(=O)c2ccco2)CC1`, the inhibition is 1.46% (inactive).

Take `O=C(CCOc1ccccc1)NCc1ccccc1`: the inhibition is 12.9% (inactive).

With `COc1ccc(OC)c(NC(=O)CC(Cc2ccccc2OC)C(=O)O)c1` (stereo not drawn), the inhibition is 6.63% (inactive).

As for `O=C(O)C1CC(=O)N(Cc2cccnc2)C1` (stereo not drawn), the inhibition was 15.1% (inactive).

With `COc1cccc(Oc2ccc(N)cc2)c1`, the inhibition was 5.52% (inactive).

`COC(=O)[C@H](C)NC(=O)Nc1ccc(OC(F)(F)F)cc1`: the inhibition is 4.04% (inactive).

As to `Cc1ccc(C)c(N2CCN(C(=O)CCc3nc4ccccc4[nH]3)CC2)c1`, the inhibition was 18.5% (inactive).

On to `O=c1c2ccccc2nc(CSc2nnnn2-c2ccccc2)n1-c1ccccc1`, for which the inhibition is 16.5% (inactive).

As to `Cc1cc(C)nc(NC(=O)C(C)N2C(=O)c3ccccc3C2=O)n1` (stereo not drawn), the inhibition is 4.23% (inactive).

In the case of `Cc1nn(-c2ccccc2)c2c1C(=O)NC(=O)C(C)(C)C2`, the inhibition is 5.83% (inactive).

On to `COc1ccc(C2SCCN2S(=O)(=O)c2ccccc2)cc1OC` (stereo not drawn), for which the inhibition was 21.6% (inactive).

As for `O=C(OCc1cc2ccccc2[nH]c1=O)c1cccnc1`, the inhibition is 1.83% (inactive).

For `CCOC(=O)c1[nH]c2ccc(C)cc2c1N=C(C)N(C)C`, the inhibition was 10.8% (inactive).

As for `COC(=O)c1cc(Cl)c(NC(=O)c2ccco2)cc1OC`, the inhibition is 13% (inactive).

Consider `CCOC(=O)c1ccc(NC(=O)CSc2nnc(COc3ccccc3OC)n2C)cc1`, for which the inhibition is 7.25% (inactive).

As for `COc1ccc(S(=O)(=O)N(CCCN2CCCC2=O)Cc2cc3c(C)ccc(C)c3[nH]c2=O)cc1`, the inhibition was 5.72% (inactive).

Consider `CNC(=O)C1CC(=O)N(Cc2ccc3c(c2)OCO3)C(=Nc2ccc(F)cc2)S1` (stereo not drawn), for which the inhibition was 13% (inactive).

With `Cc1ccc(-c2nc(CS(=O)CC(=O)NC3CCCC3)c(C)o2)cc1` (stereo not drawn), the inhibition was 10.5% (inactive).

`CCOC(=O)c1sc(=S)n(-c2cccc(OC)c2)c1N`: the inhibition is 5.37% (inactive).
